Results collected from several papers.
Each line is one published result; the experiments were not run side by side.
Target: Phosphatidylinositol 4,5-bisphosphate 3-kinase catalytic subunit gamma isoform (PIK3CG, Homo sapiens, UniProt P48736)

| Structure (SMILES) | test | conditions | remaining binding [%] |
| --- | --- | --- | --- |
| C=CC(=O)N1CCC(C(=O)NCC(=O)N2CCN(c3nc(-c4cnc(N)nc4C(F)F)nc(N4CCOCC4)n3)CC2)CC1 | binding, competition with immobilised ligand | 1 µM | 0.1 |
| O=C(NCCCN1CCOCC1)c1ccc(Nc2nccc(-c3cc4ccccc4s3)n2)cc1 | binding, competition with immobilised ligand | 1 µM | 20 |
| CC1CCCN1c1nccc(-c2cnn3ncccc23)n1 (stereo not drawn) | binding | 1 µM | 100 |
| COC(=O)Nc1nc2ccc(C(=O)c3ccccc3)cc2[nH]1 | cell-free assay, competition with immobilised ligand | 10 µM | 18 |
| O=C(Nc1c[nH]nc1C(=O)NC1CCNCC1)c1cc(F)cc(F)c1 | binding, competition with immobilised ligand | 1 µM | 100 |
| Cn1cc(Cl)c2c(Oc3c(F)cc(Nc4cc(Cl)nc(N)n4)cc3F)ccnc21 | cell-free assay, competition with immobilised ligand | 0.1 µM | 82 |
| CN(C)c1nccc(-c2cnn3ncccc23)n1 | binding | 1 µM | 76 |
| C[C@@H](c1cccc(C#N)c1)n1cc(Cl)cc(C(N)=O)c1=N | cell-free assay, competition with immobilised ligand | 1 µM | 100 |
| c1cncc(-c2cccc(Nc3nccc(NC4CCCCC4)n3)c2)c1 | binding, competition with immobilised ligand | 10 µM | 69 |
| COc1cnc(Nc2cccc(S(N)(=O)=O)c2)nc1N1CCN(c2ccccc2)CC1 | binding, competition with immobilised ligand | 1 µM | 94 |
| O=C(O)[C@@H]1[C@@H](Cn2nnc3ccccc3c2=O)CC[C@H]1C(=O)c1ccc(OCCC2CCOCC2)cc1 | cell-free assay, competition with immobilised ligand | 1 µM | 100 |
| Nc1ncc2c(n1)-c1c([nH]c3ccc(C#CC4CC4)cc13)CCCC2 | binding, competition with immobilised ligand | 1 µM | 77 |
| O=C(NCCCN1CCOCC1)c1ccc(Nc2ncc(Cl)c(-c3ccc(Cl)s3)n2)cc1 | binding, competition with immobilised ligand | 1 µM | 100 |
| c1cnn2ncc(-c3ccnc(N4CCC45COC5)n3)c2c1 | binding | 1 µM | 74 |
| NS(=O)(=O)c1cc(NC(=O)Cc2ccccc2)ccc1Oc1cccc(Cl)c1 | cell-free assay, competition with immobilised ligand | 1 µM | 77 |
| O=C(c1ccc(Nc2ncc(Cl)c(-c3ccc(Cl)s3)n2)cc1)N1CCC(N2CCCC2)CC1 | binding, competition with immobilised ligand | 1 µM | 90 |
| CC(C)(C)c1ccc(-c2nc(CBr)nn2-c2cccc(O)c2)cc1 | cell-free assay, competition with immobilised ligand | 10 µM | 94 |
| COCCOc1nc(-c2ccc(Cl)nc2)nc2c1CN(C(=O)c1ncn3ccccc13)CC2 | cell-free assay, competition with immobilised ligand | 0.1 µM | 100 |
| C[C@H]1CCN(c2nccc(-c3cnn4ncccc34)n2)C1 | binding | 1 µM | 82 |
| CCCCN(CCCC)C(=O)CN1C[C@H](c2cc(OC)c3c(c2)OCO3)[C@@H](C(=O)O)[C@@H]1CC(C)(C)CCC | cell-free assay, competition with immobilised ligand | 1 µM | 76.9 |
| F[C@@H]1CCN(c2nccc(-c3cnn4ncccc34)n2)C1 | binding | 1 µM | 100 |
| O=C(Nc1cccnn1)N1CCC(=Cc2cccc(Oc3ccc(C(F)(F)F)cn3)c2)CC1 | cell-free assay, competition with immobilised ligand | 1 µM | 100 |
| N[C@H]1CCN(c2nccc(-c3cnn4ncccc34)n2)C1 | binding | 1 µM | 100 |
| CNC(=O)[C@@H]1CC[C@@H](n2c(-c3ccc4cnccc4c3)nc3ccc(C(=O)NCc4cccc(C(N)=O)c4)cc32)C1 | binding, competition with immobilised ligand | 1 µM | 100 |
